Measurements of several laboratories.
Sample: plasma

| SMILES | species | route | dose | setting | quantity | result |
| --- | --- | --- | --- | --- | --- | --- |
| Oc1cc(O)cc(-c2cc3ccc(O)cc3o2)c1 | male rat | intravenous | 5 mg/kg |  | clearance | 89.5 mL/min/kg |
| CNCc1cc(-c2ccccc2F)n(S(=O)(=O)c2cccnc2)c1 | Sprague-Dawley rat | oral | 10 mg/kg |  | CL/F | 293 mL/min/kg |
| Cl.Clc1ccc2c(c1)nc(N1CCNCC1)n2Cc1ccccc1 | rat | intravenous | 1 mg/kg |  | clearance | 144 mL/min/kg |
| Cc1nn2c(-c3c(C)nn(C)c3-c3ccc(C(F)(F)F)cc3)nc(CO)c2c(=O)[nH]1 | male Wistar rat | intravenous | 1 mg/kg |  | clearance | 28 mL/min/kg |
| CCCC[C@@H]1NC(=O)[C@H](Cc2ccc(O)cc2)NC(=O)[C@@H]2CCCN2C(=O)[C@H](CC(=O)O)NC(=O)[C@H](C)NC(=O)[C@H](Cc2ccccc2)NC(=O)[C@@H]2CSCCC(=O)N3CN(CN(C3)C(=O)CCSC[C@@H](C(=O)N[C@@H](C)C(N)=O)NC1=O)C(=O)CCSC[C@H](NC(C)=O)C(=O)N[C@@H](CC(C)(C)C)C(=O)N1CCC[C@H]1C(=O)N[C@@H](CCC(=O)O)C(=O)N[C@H](CCCCNC(=O)CCc1cn(CCOCCOCCOCCOCCOCCOCCOCCOCCOCCOCCNC(=O)CCOCCN(CCOCCC(=O)NCCOCCOCCOCCOCCOCCOCCOCCOCCOCCOCCn3cc(CCC(=O)NCCCC[C@H]4NC(=O)[C@H](CCC(=O)O)NC(=O)[C@@H]5CCCN5C(=O)[C@H](CC(C)(C)C)NC(=O)[C@@H](NC(C)=O)CSCCC(=O)N5CN6CN(C5)C(=O)CCSC[C@H](NC(=O)[C@H](Cc5ccc(O)cc5)NC(=O)[C@@H]5CCCN5C4=O)C(=O)N[C@@H](Cc4ccccc4)C(=O)N[C@@H](C)C(=O)N[C@@H](CC(=O)O)C(=O)N4CCC[C@H]4C(=O)N[C@@H](Cc4ccc(O)cc4)C(=O)N[C@@H](CCCC)C(=O)N[C@H](C(=O)N[C@@H](C)C(N)=O)CSCCC6=O)nn3)CCOCCC(=O)NCCOCCOCCOCCOCCOCCOCCOCCOCCOCCOCCn3cc(CCC(=O)N[C@H]4CSCCC(=O)N5CN6CN(C5)C(=O)CCSC[C@H](NC(=O)[C@@H](CC(=O)O)NC(=O)[C@H](Cc5cccc7ccccc57)NC(=O)[C@@H]5CCCN5C4=O)C(=O)N[C@@H](CCSC)C(=O)N[C@@H](CCCCNC(=N)N)C(=O)N[C@@H](CC(=O)O)C(=O)N[C@@H](Cc4c[nH]c5ccccc45)C(=O)N[C@@H](CO)C(=O)N[C@@H]([C@@H](C)O)C(=O)N4CCC[C@H]4C(=O)N4C[C@H](O)C[C@H]4C(=O)N[C@@H](Cc4c[nH]c5ccccc45)C(=O)N[C@H](C(N)=O)CSCCC6=O)nn3)nn1)C(=O)N1CCC[C@H]1C(=O)N[C@@H](Cc1ccc(O)cc1)C(=O)N2 | rat | intravenous | 2 mg/kg |  | clearance | 12 mL/min/kg |
| C#Cc1cccc(Nc2ncnc3cc(OCCOC)c(OCCOC)cc23)c1 | male Sprague-Dawley rat | oral | 12 mg/kg | single dose | CL/F | 22 mL/min/kg |
| Oc1c(Br)cc(Cl)c2cccnc12 | Sprague-Dawley rat | intravenous | 2 mg/kg |  | clearance | 27.8 mL/min/kg |
| CC[C@H](C)[C@H](NC(=O)[C@H](Cc1ccccc1)NC(=O)[C@H](CCC(=O)O)NC(=O)[C@H](CCCNC(=N)N)NC(=O)[C@H](C)NC(=O)[C@H](C)NC(=O)[C@H](CCC(N)=O)NC(=O)[C@H](CCC(=O)O)NC(=O)[C@H](CCC(=O)O)NC(=O)[C@H](CC(C)C)NC(=O)[C@H](Cc1ccc(O)cc1)NC(=O)[C@H](CO)NC(=O)[C@H](CO)NC(=O)[C@@H](NC(=O)[C@H](CC(=O)O)NC(=O)[C@H](CO)NC(=O)[C@@H](NC(=O)[C@H](Cc1ccccc1)NC(=O)[C@@H](NC(=O)CNC(=O)[C@H](CCC(=O)O)NC(=O)[C@H](C)NC(=O)CCc1c[nH]cn1)[C@@H](C)O)[C@@H](C)O)C(C)C)C(=O)N[C@@H](C)C(=O)N[C@@H](Cc1c[nH]c2ccccc12)C(=O)N[C@@H](CC(C)C)C(=O)N[C@H](C(=O)N[C@@H](CCCNC(=N)N)C(=O)NCC(=O)N[C@@H](CCCNC(=N)N)C(=O)N[C@@H](CCCCNC(=O)COCCOCCNC(=O)COCCOCCNC(=O)CC[C@H](NC(=O)CCCCCCCCCCCCCCCCC(=O)O)C(=O)O)C(=O)O)C(C)C | rat | subcutaneous | 20 nmol/kg |  | CL/F | 0.145 mL/min/kg |
| COc1ccc2c(Cc3ccccc3F)c3n(c(=O)c2c1OC)CCc1cc2c(cc1-3)OCO2 | rat | intravenous | 5 mg/kg |  | clearance | 3.67 mL/min/kg |
| C=CC(=O)Nc1cc(Nc2nccc(Nc3cc(Cl)c(F)cc3C(C)(C)O)n2)c(OC)cc1N1CC[C@@H](N(C)C)C1 | Wistar rat | intravenous | 3 mg/kg |  | clearance | 30.8 mL/min/kg |
| CNC(=O)c1c(C)oc2cc(Oc3ncnc4cc(OC)c(OC)cc34)ccc12 | Sprague-Dawley rat | oral | 1 mg/kg | single dose | CL/F | 3.5 mL/min/kg |
| COCCOC(=O)C1=C(C)NC(C)=C(C(=O)OC(C)C)C1c1cccc([N+](=O)[O-])c1 (stereo not shown) | male Sprague-Dawley rat | oral | 12 mg/kg |  | CL/F | 0.0943 mL/min/kg |
| N#Cc1ccc(Nc2nc(N)cc(Oc3c(F)cc(-c4ccc(C#N)cc4)cc3F)n2)cc1 | Sprague-Dawley rat | intravenous | 1 mg/kg |  | clearance | 54.6 mL/min/kg |
